Laboratory results as given in ChEMBL document CHEMBL1138687, “Pharmacological exploitation of the alpha1-adrenoreceptor antagonist doxazosin to develop a novel class of antitumor agents that block intracellular protein kinase B/Akt activation” (J Med Chem, 2004).

These compounds were tested on PC-3 (assay: Inhibition of prostate cancer (PC-3) cell proliferation). Details: Homo sapiens.
Type: functional, cell-based
In short: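 PC-3 cells, 8000/well, grown in RPMI 1640 with 10% FBS at 37 °C, 5% CO2. Exposed to the test agent in 10% FBS-supplemented RPMI 1640 for 48 h in six replicates. MTT at 0.5 mg/mL then added for 2 h at 37 °C, reduced dye dissolved in DMSO, absorbance read at 570 nm. IC50 taken from cell viability.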
For `COc1cc2nc(N3CCN(C(=O)c4ccc(C(F)(F)F)cc4)CC3)nc(N)c2cc1OC`, the IC50 was over 100 µM.
Work on `COc1ccc(S(=O)(=O)N2CCN(c3nc(N)c4cc(OC)c(OC)cc4n3)CC2)cc1` yielded an IC50 of 39 µM.
Work on `COc1cc2nc(N3CCN(S(=O)(=O)c4cccc(C(=O)O)c4)CC3)nc(N)c2cc1OC` yielded an IC50 of 53 µM.
`COc1cc2nc(N3CCN(S(=O)(=O)c4ccc(Cl)s4)CC3)nc(N)c2cc1OC` gave an IC50 of 25 µM.
Work on `COc1cc2nc(N3CCN(S(=O)(=O)c4ccc(-c5ccccc5)cc4)CC3)nc(N)c2cc1OC` yielded an IC50 of 4.2 µM.
`COc1cc2nc(N3CCN(S(=O)(=O)c4ccc(N)cc4N)CC3)nc(N)c2cc1OC` gave an IC50 of 67 µM.
Compound `COc1cc2nc(N3CCN(S(=O)(=O)c4ccc(-c5cc6ccccc6c6ccccc56)cc4)CC3)nc(N)c2cc1OC` has an IC50 of 5.2 µM.
Work on `COc1cc2nc(N3CCN(S(=O)(=O)c4ccc(-c5ccc(C(C)(C)C)cc5)cc4)CC3)nc(N)c2cc1OC` yielded an IC50 of 10 µM.
In the case of `COc1cc2nc(N3CCN(S(=O)(=O)c4cc(C(=O)O)c(Cl)cc4Cl)CC3)nc(N)c2cc1OC`, the IC50 is reported as 52 µM.
With `COc1cc2nc(N3CCN(C(=O)c4cccc(C#N)c4)CC3)nc(N)c2cc1OC` the IC50 was 82 µM.
`COc1cc2nc(N3CCN(S(=O)(=O)c4ccc(S(C)(=O)=O)cc4)CC3)nc(N)c2cc1OC` showed an IC50 of 17 µM.
`CCCOc1cc2nc(N3CCN(S(=O)(=O)c4ccc(-c5ccccc5)cc4)CC3)nc(N)c2cc1OCCC` showed an IC50 of 2.5 µM.
For `CCCCOc1cc2nc(N3CCN(S(=O)(=O)c4ccc(-c5ccccc5)cc4)CC3)nc(N)c2cc1OCCCC`, the IC50 was 3.5 µM.
`COc1cc2nc(N3CCN(S(=O)(=O)c4cc(Cl)ccc4Cl)CC3)nc(N)c2cc1OC` gave an IC50 of 60 µM.
In the case of `COc1cc2nc(N3CCN(C(=O)c4cccc5ccccc45)CC3)nc(N)c2cc1OC`, the IC50 is reported as 59 µM.
`COc1cc2nc(N3CCN(S(=O)(=O)c4ccc5ccccc5c4)CC3)nc(N)c2cc1OC` gave an IC50 of 15 µM.
In the case of `COc1cc2nc(N3CCN(S(=O)(=O)c4ccc(OC(F)(F)F)cc4)CC3)nc(N)c2cc1OC`, the IC50 is reported as 25 µM.
`COc1cc2nc(N3CCN(S(=O)(=O)c4ccccc4[N+](=O)[O-])CC3)nc(N)c2cc1OC` showed an IC50 of 35 µM.
Work on `COc1cc2nc(N3CCN(C(=O)c4ccc(C(C)(C)C)cc4)CC3)nc(N)c2cc1OC` yielded an IC50 of 47 µM.
With `COc1ccc(C(=O)N2CCN(c3nc(N)c4cc(OC)c(OC)cc4n3)CC2)cc1OC` the IC50 was 71 µM.
For `COc1cc2nc(N3CCN(C(=O)c4ccc(N)cc4)CC3)nc(N)c2cc1OC`, the IC50 was over 100 µM.
In the case of `COc1cc2nc(N3CCN(S(=O)(=O)c4ccc(C(C)(C)C)cc4)CC3)nc(N)c2cc1OC`, the IC50 is reported as 4.1 µM.
`CC(C)Oc1cc2nc(N3CCN(S(=O)(=O)c4ccc(-c5ccccc5)cc4)CC3)nc(N)c2cc1OC(C)C` showed an IC50 of 24 µM.
Compound `COc1cc2nc(N3CCN(S(=O)(=O)c4ccc(Br)cc4)CC3)nc(N)c2cc1OC` has an IC50 of 20 µM.
Compound `COc1cc2nc(N3CCN(S(=O)(=O)c4ccc([N+](=O)[O-])cc4)CC3)nc(N)c2cc1OC` has an IC50 of 36 µM.
`COc1cc2nc(N3CCN(C(=O)c4ccc(Cl)cc4)CC3)nc(N)c2cc1OC` gave an IC50 of 60 µM.
`COc1cc2nc(N3CCN(C(=O)c4ccc(C#N)cc4)CC3)nc(N)c2cc1OC` was tested, and the IC50 was 68 µM.
Work on `C=CCOc1cc2nc(N3CCN(S(=O)(=O)c4ccc(-c5ccccc5)cc4)CC3)nc(N)c2cc1OCC=C` yielded an IC50 of 3.3 µM.
Compound `COc1cc2nc(N3CCN(S(=O)(=O)c4c(C(C)C)cc(C(C)C)cc4C(C)C)CC3)nc(N)c2cc1OC` has an IC50 of 24 µM.
For `COc1cc2nc(N3CCN(S(=O)(=O)c4cc(F)c(Cl)c(C(=O)O)c4)CC3)nc(N)c2cc1OC`, the IC50 was 56 µM.
Work on `COc1cc2nc(N3CCN(S(=O)(=O)c4ccc(C(=O)O)cc4)CC3)nc(N)c2cc1OC` yielded an IC50 of 53 µM.
With `COc1cc2nc(N3CCN(S(=O)(=O)c4ccc(I)cc4)CC3)nc(N)c2cc1OC` the IC50 was 15 µM.
With `COc1cc2nc(N3CCN(S(=O)(=O)c4cccc([N+](=O)[O-])c4)CC3)nc(N)c2cc1OC` the IC50 was 32 µM.
Compound `COc1cc2nc(N3CCN(S(=O)(=O)c4ccc(-c5ccc(C)cc5)cc4)CC3)nc(N)c2cc1OC` has an IC50 of 3.4 µM.
`COc1cc2nc(N3CCN(S(=O)(=O)c4ccc(-c5ccc(C(F)(F)F)cc5)cc4)CC3)nc(N)c2cc1OC` gave an IC50 of 3.3 µM.
`COc1cc2nc(N3CCN(S(=O)(=O)c4cccc5ccccc45)CC3)nc(N)c2cc1OC` gave an IC50 of 14 µM.
In the case of `COc1cc2nc(N3CCN(C(=O)OCc4ccccc4)CC3)nc(N)c2cc1OC`, the IC50 is reported as 63 µM.
Compound `CCCCc1ccc(-c2ccc(S(=O)(=O)N3CCN(c4nc(N)c5cc(OC)c(OC)cc5n4)CC3)cc2)cc1` has an IC50 of 3.4 µM.
For `COc1cc2nc(N3CCN(S(=O)(=O)c4ccc(-c5ccc(S(C)(=O)=O)cc5)cc4)CC3)nc(N)c2cc1OC`, the IC50 was 7.2 µM.
With `COc1cc2nc(N3CCN(S(=O)(=O)c4ccc(C(F)(F)F)cc4)CC3)nc(N)c2cc1OC` the IC50 was 27 µM.
For `COc1cc2nc(N3CCN(C(=O)c4ccc([N+](=O)[O-])cc4)CC3)nc(N)c2cc1OC`, the IC50 was 75 µM.
`COc1cc2nc(N3CCN(S(=O)(=O)c4ccc(Cl)cc4)CC3)nc(N)c2cc1OC` showed an IC50 of 23 µM.
`COc1cc2nc(N3CCN(S(=O)(=O)c4ccc(C)cc4)CC3)nc(N)c2cc1OC` showed an IC50 of 30 µM.
With `COc1cc2nc(N3CCN(S(=O)(=O)c4cccc5c(N(C)C)cccc45)CC3)nc(N)c2cc1OC` the IC50 was 29 µM.
In the case of `COc1cc2nc(N3CCN(C(=O)C4COc5ccccc5O4)CC3)nc(N)c2cc1OC` (stereo not given) [DOXAZOSIN], the IC50 is reported as 45 µM.
